From ChEMBL document CHEMBL1127598, “Synthesis of a series of 4-(arylethynyl)-6-chloro-4-cyclopropyl-3,4-dihydroquinazolin-2(1H)-ones as novel non-nucleoside HIV-1 reverse transcriptase inhibitors” (J Med Chem, 1994)

Columns and labels:
[1] = target: Human immunodeficiency virus type 1 reverse transcriptase (Human immunodeficiency virus 1, UniProt Q72547); test: Ability to inhibit HIV-1 Reverse Transcriptase (RT) using an rC-dG template/primer
MT4 [2] = test: Concentration of compound which inhibited greater than 95% the spread of infection of cultured MT-4 cells; type: functional, Homo sapiens
Method in brief: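 MT-4 cells infected with HIV-1 strain IIIb. The spread of infection was measured by p24 core antigen ELISA. The CIC95 is the lowest compound concentration that inhibited spread of infection by more than 95%.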

MT4 [3] = test: Compound was evaluated for the anti-viral activity against cultured MT-4 cells; type: functional, Homo sapiens

| Compound | IC50 [1] | ClC95 (MT4 [2]) | ClC95 (MT4 [3]) |
| --- | --- | --- | --- |
| O=C1Nc2ccc(Cl)cc2C(C#Cc2cccnc2)(C2CC2)N1 (stereo not drawn) | 64.5 nM | – | – |
| O=C1Nc2ccc(Cl)cc2C(C#Cc2cncnc2)(C2CC2)N1 (stereo not drawn) | 1500 nM | – | – |
| O=C1Nc2ccc(Cl)cc2[C@@](C#Cc2ccccn2)(C2CC2)N1 | 12 nM | – | – |
| O=C1Nc2ccc(Cl)cc2C(C#Cc2ncccn2)(C2CC2)N1 (stereo not drawn) | 130 nM | – | – |
| O=C1Nc2ccc(Cl)cc2[C@](C#Cc2ccccn2)(C2CC2)N1 | 9300 nM | – | – |
| O=C1Nc2ccc(Cl)cc2C(C#Cc2ccccn2)(C2CC2)N1 (stereo not drawn) | 23.2 nM | 25 nM | – |
| CN1C(=O)Nc2ccc(Cl)cc2C1(C#Cc1ccccn1)C1CC1 (stereo not drawn) | 19.6 nM | – | – |
| O=C1Nc2ccc(Cl)cc2C(C#Cc2ccco2)(C2CC2)N1 (stereo not drawn) | 9.2 nM | – | – |
| CC(C)=CCN1Cc2cccc3nc(S)n(c23)C[C@H]1C | 70 nM | – | 200 nM |
| O=C1Nc2ccc(Cl)cc2C(C#Cc2nccs2)(C2CC2)N1 (stereo not drawn) | 10.9 nM | – | 12 nM |
| O=C1Nc2ccc(Cl)cc2C(C#Cc2ccncc2)(C2CC2)N1 (stereo not drawn) | 450 nM | – | – |
| O=C1Nc2ccc(Cl)cc2C(C#Cc2ccccc2)(C2CC2)N1 (stereo not drawn) | 17.7 nM | 100 nM | – |
| N#Cc1ccccc1C#CC1(C2CC2)NC(=O)Nc2ccc(Cl)cc21 (stereo not drawn) | 10.8 nM | – | 12 nM |
| O=C1Nc2ccc(Cl)cc2C(C#Cc2cnccn2)(C2CC2)N1 (stereo not drawn) | 270 nM | – | – |
| O=C1Nc2ccc(Cl)cc2C(C#Cc2cc([N+](=O)[O-])ccn2)(C2CC2)N1 (stereo not drawn) | > 10000 nM | – | – |
| O=C1Nc2ccc(Cl)cc2C(C#Cc2ccccc2[N+](=O)[O-])(C2CC2)N1 (stereo not drawn) | 12.8 nM | – | – |
| CCc1cc(NCc2nc3c(Cl)ccc(Cl)c3o2)c(O)nc1C [L-697661] | – | – | 50 nM |
| Cc1ccnc2c1NC(=O)c1cccnc1N2C1CC1 [NEVIRAPINE] | – | – | 100 nM |
